Screening results: PubChem BioAssay, The Scripps Research Institute Molecular Screening Center
TLR4 MyD88 comp = inhibitors of human TLR4-MyD88 binding. O00206+Q99836. HeLa CL3-4 TLR4/MyD88 BLA complementation, FRET ratio. inhibition, % at 8.4 µM. 0.18% of 200,000 active. AID 861; in the data active = inhibition above about 25%
MC4R ag barr = human MC4R agonism via beta-arrestin; P32245; U2OS MC4R beta-arrestin complementation, luminescence; percent of melanotan II response, DMSO zero; activation, % at 8.9 µM; 0.98% of 360,000 active; AID 540308;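 active = activation above a per-plate cutoff, the mean activation of sample wells on that plate plus 3 SD, cut at about 8% in these data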
MC4R antag cAMP = human MC4R antagonism in cAMP assay. MC4R-expressing cells, MTII-stimulated cAMP, LANCE TR-FRET. inhibition, % at 6.5 µM. 0.48% of 360,000 active. AID 540295;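 active = inhibition above its plate's cutoff, the mean of tested wells on that plate plus 3 SD, cut at about 29% in these data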
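system = U2OS cells with stable human MC4R expression | also added = Melanotan II challenge after compound preincubation | dosing = one concentration, 6.5 µM nominal | incubation = compound 30 min, challenge 1 h, detection 1 h | measured by = TR-FRET with Eu-cAMP and labeled anti-cAMP, 671 nm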
NOD2 RIPK2 PPI = inhibitors of human NOD2-RIPK2 interaction. O43353. CHO BLA complementation NOD2-RIPK2, CCF4 ratio. inhibition, % at 4.98 µM. 0.38% of 360,000 active; in the data active = inhibition above about 21%
TLR9-MyD88 block = blocks human TLR9 binding to MyD88; Q9NR96+Q99836; inhibition, % at 4.98 µM; CHO BLA complementation TLR9-MyD88, CCF4 FRET ratio; 0.21% of 340,000 active;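 active = inhibition above the mean over all tested compounds plus 3 SD, cut at about 21% in these data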
MC4R barr conf = human MC4R beta-arrestin agonism confirmation. U2OS MC4R beta-arrestin recruitment, luminescence; scaled DMSO 0%, Melanotan II 100%. activation, % at 8.9 µM. shares compounds with MC4R ag barr. 31% of 2,400 active;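 active = mean activation across replicates above the hit cutoff set in the earlier primary screen, cut at about 8% in these data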
MOR DOR agonist = activates mu-delta opioid heterodimer, MC4R agonist counter-screen | shares compounds with MC4R ag barr | U2OS PathHunter beta-arrestin, beta-gal luminescence; percent of deltorphin B response, DMSO zero | activation, % at 9.2 µM | 5.8% of 2,400 active;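 active = mean activation across replicates exceeds the hit threshold derived in the earlier primary screen, cut at about 18% in these data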
Target sequence (P35372 whole entry, looked up): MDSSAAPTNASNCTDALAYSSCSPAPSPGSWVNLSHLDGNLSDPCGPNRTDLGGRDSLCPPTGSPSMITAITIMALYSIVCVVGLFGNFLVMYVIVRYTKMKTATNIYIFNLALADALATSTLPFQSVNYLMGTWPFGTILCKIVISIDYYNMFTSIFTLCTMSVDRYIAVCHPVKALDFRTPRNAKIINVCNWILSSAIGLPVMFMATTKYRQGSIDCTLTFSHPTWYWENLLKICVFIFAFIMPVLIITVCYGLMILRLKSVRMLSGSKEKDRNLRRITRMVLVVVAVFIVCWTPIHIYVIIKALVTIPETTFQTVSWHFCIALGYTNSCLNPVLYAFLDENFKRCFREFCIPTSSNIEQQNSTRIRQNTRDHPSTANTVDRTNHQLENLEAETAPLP
Target sequence (P41143 whole entry, looked up): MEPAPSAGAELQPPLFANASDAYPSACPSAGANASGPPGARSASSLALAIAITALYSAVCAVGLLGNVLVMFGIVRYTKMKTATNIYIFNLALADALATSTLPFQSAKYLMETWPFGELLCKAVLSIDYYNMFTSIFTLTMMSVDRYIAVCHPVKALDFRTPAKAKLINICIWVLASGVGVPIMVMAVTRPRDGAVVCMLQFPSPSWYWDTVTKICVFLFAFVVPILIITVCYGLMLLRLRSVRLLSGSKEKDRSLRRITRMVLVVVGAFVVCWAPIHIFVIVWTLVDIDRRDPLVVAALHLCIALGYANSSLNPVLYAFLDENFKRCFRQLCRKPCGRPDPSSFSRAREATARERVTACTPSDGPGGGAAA
A number is an active result; 0 = inactive; - = no result shown. Sampled rows, rich in hits. Any-hit rate of the full collection: about 1.8%.

SMILES	TLR4 MyD88 comp	MC4R ag barr	MC4R antag cAMP	NOD2 RIPK2 PPI	TLR9-MyD88 block	MC4R barr conf	MOR DOR agonist
CCCC(=O)Nc1ccc(-c2csc(N/N=C\c3ccncc3)n2)cc1	-	18.7	0	0	0	0	0
COc1ccccc1NC(=O)COC(=O)c1ccc2c(c1)OCCO2	-	19	0	0	0	0	0
COc1ccc(-c2cnc3c(NC=O)cc(-c4ccc(C(=O)N5CCOCC5)cc4)cn23)cc1OC	-	0	0	0	-	-	-
Cc1cc(F)cc(-c2cc(C(=O)NCc3cccc(Cl)c3)[nH]n2)c1	-	13	0	0	-	0	0
N#C/C(=C(/O)COC(=O)CSc1ccc(Cl)cc1)c1nc2ccccc2[nH]1	0	9.7	0	0	0	0	0
COc1ccc(-c2cc3ccccc3oc2=O)cc1NC(=O)c1ccc(Br)o1	0	13	0	0	0	0	0
O=C(NC(=S)Nc1ccc(NC(=O)c2cccs2)cc1)c1cc2ccccc2o1	0	26	0	0	0	9.6	0
Cc1ccc(C(=O)Cn2c(C(=O)/C=C/c3ccccc3)nc3ccccc32)cc1	0	20.4	0	0	0	21.0	0
Cc1ccccc1N/C(SCc1cccc(Br)c1)=C(/C#N)C(N)=O	0	23	0	0	0	0	0
O=c1ccn(CCCBr)c(=O)[nH]1	-	0	0	0	0	-	-
CC(C)CC(=O)OC1C(N2CCOCC2)c2c(ccc(/C=C/C(=O)N3CCOCC3)c2O)OC1(C)C (centres undefined)	0	12.4	0	0	0	0	0
Cc1cnc(C2OCCO2)c2cccc(N)c12	-	0	0	0	0	-	-
O=C(Nc1ccc(N2CCCC2)cc1)c1ccc(Br)cc1	-	17.7	0	0	0	0	0
O=C(O)CCCCCN1C(=O)/C(=C/c2cn(-c3ccccc3)nc2-c2cccs2)SC1=S	-	0	0	0	0	-	-
Cc1ccc(Nc2nnc(SCC(=O)c3ccc(O)cc3O)s2)cc1	-	0	0	0	0	-	-
CC(C)(C)n1nnnc1SCC(=O)Nc1nn(-c2ccccc2)nc1C(N)=O	0	0	0	0	0	-	-
CCCC(=O)OC1CCS(=O)(=O)c2sccc21 (centres undefined)	0	0	0	0	0	-	-
COc1ccc(/C=C/C(=O)Nc2sc(Cc3ccccc3)c(C)c2C(N)=O)cc1	0	25	0	0	0	16	0
CC(=O)Nc1sc2c(c1C#N)CCCCC2	0	0	0	0	0	-	-
CC1=CC2=NC(=O)/C(=C/c3cccn3Cc3ccccc3)C(=N)N2O1	-	0	0	0	0	-	-
CCCN(C(=O)c1cccc(S(=O)(=O)N2CCCc3ccccc32)c1)C1CCS(=O)(=O)C1 (centres undefined)	-	0	0	0	0	-	-
COC(=O)Cc1ccc(OC2(C)CCN(Cc3csc4ccccc34)C2)cc1 (centres undefined)	-	0	0	0	-	-	-
CCCn1c(/C=C/c2ccccc2)nc2ccccc21	0	0	0	0	0	-	-
CC1CCc2sc3ncn4nc(C(=O)NCc5ccco5)nc4c3c2C1 (centres undefined)	0	0	0	0	0	-	-
CC1CCc2sc(C(=O)OCC(=O)NCc3ccc(F)cc3)cc2C1 (centres undefined)	0	13	0	0	0	0	0
SMILES	TLR4 MyD88 comp	MC4R ag barr	MC4R antag cAMP	NOD2 RIPK2 PPI	TLR9-MyD88 block	MC4R barr conf	MOR DOR agonist
COc1ccc(CNC(=S)NCc2ccc(Cl)cc2)cc1OC	-	0	0	0	0	-	-
CCOC(=O)C1CCN(S(=O)(=O)c2ccc3c(c2)CCN3C(=O)C2CCC2)CC1	-	0	0	0	0	-	-
Cc1ccnn1Cc1cc(C(=O)O)c2ccccc2n1	0	0	0	0	0	-	-
Brc1cc2c(cc1-c1nc3ccccc3s1)OCO2	-	14.9	0	0	0	0	0
COc1ccc(C(=O)CSc2nnc(CNc3ccc(C)cc3C)o2)cc1	0	11.4	0	0	0	11.1	0
Nc1sc(-c2ccccc2)cc1-c1n[nH]c(=S)n1C1CCCCC1	-	11.1	0	0	-	0	0
